Measured values of several laboratories.
Lines come from different studies, so protocols differ.
Target: BMP-2-inducible protein kinase (BMP2K, Homo sapiens, UniProt Q9NSY1)

SMILES	test	setting	quantity	value
NS(=O)(=O)c1ccc(CNc2ccnc(Nc3cccc(CN4CCOCC4)c3)n2)cc1	enzyme activity, inhibitor, radiometric	1 µM	remaining activity	51%
Cc1ccc(C(=O)NCc2ccsc2)cc1C#Cc1cn(C(C)C)c2ncnc(N)c12	enzyme activity, inhibitor	1 µM	activity vs control	128%
Cn1nc(C(=O)NCc2ccc(C(=O)O)cc2)cc1-c1ccc2[nH]ccc2c1	cell-free assay, competition with immobilised ligand	0.1 µM	remaining binding	82%
CN(CCCC(F)(F)F)c1nccc(-c2cnn3ncccc23)n1	binding	1 µM	remaining binding	100%
CN1CCc2cc(Nc3ncc(C4CC4)c(NCCCNC(=O)C4CCC4)n3)ccc2C1	enzyme activity, inhibitor, radiometric	1 µM	remaining activity	3%
Nc1ncnc2occ(-c3ccc(NC(=O)Nc4cc(C(F)(F)F)ccc4F)cc3)c12	cell-free assay, inhibitor	20 µM	remaining signal	59%
Cc1nn(CC(F)(F)F)cc1Nc1ncc(C2CC2)c(NCc2ccc(S(N)(=O)=O)cc2)n1	enzyme activity, inhibitor, radiometric	1 µM	remaining activity	94%
Cc1ccc(C(=O)Nc2ccc(CN3CCN(C)CC3)c(C(F)(F)F)c2)cc1C#Cc1cnc2cccnn12	enzyme activity, inhibitor	23.5 nM	remaining activity	95%
N#CC1(c2ccccn2)CCN(Cc2cc(C(=O)N3CCCC3)c(=O)n3ccccc23)CC1	cell-free assay, competition with immobilised ligand	1 µM	remaining binding	92%
Cn1c2c(Cl)c(Cl)ccc2c2cc[nH]c(=O)c21	thermal stability, DSF	10 µM	ΔTm	> 8 °C
